Where a name gives a salt, the structure may show the parent alone.
Legend:
β-hematin formation = experiment: NP-40 mediated β-hematin formation assay; assay type: biochemical
[1] = tested on: intraerythrocytic P. falciparum parasites; experiment: Flow cytometric analysis of nuclear content and parasitemia; assay type: cell-based, Plasmodium falciparum; conditions: 1 × IC90, continuous treatment for 96 h
Summary of the method: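 Intraerythrocytic parasites (2% parasitemia, 2% hematocrit) treated in duplicate, with untreated (DMSO) controls. Samples taken at 24, 48, 72 and 96 h. Nuclear content (1 N rings/early trophozoites, 2 N trophozoites, >2 N schizonts) and parasitemia measured from SYBR Green I fluorescence by flow cytometry in the FITC channel (488 nm excitation; 502 nm long-pass and 530 nm band-pass emission).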

[2] = tested on: late (>90% stage IV/V) gametocytes of P. falciparum (NF54-Mal8p1.16-GFP-Luc); experiment: Gametocytocidal luciferase reporter assay, late gametocytes; assay type: cell-based, Plasmodium falciparum; conditions: 5 µM, 48 h, inhibition of luciferase readout
Summary of the method: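 Gametocytes induced from synchronized asexual cultures in the NF54-Mal8p1.16-GFP-Luc line: glucose-free medium under hypoxia, with daily changes, and 50 mM N-acetyl glucosamine on days 1–4 to remove asexual forms. Assays set up on day 10 in triplicate at 2% gametocytemia and 2% hematocrit, 48 h, 37 °C, hypoxic. Luciferin added to lysates at room temperature and luminescence read with 10 s integration; % inhibition derived.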

HepG2 cells [3] = experiment: Cytotoxicity against HepG2 cells, lactate dehydrogenase; assay type: cell-based, human; conditions: GI50 mammalian cell (HepG2)/IC50 P. falciparum (3D7)
[4] = tested on: intraerythrocytic P. falciparum 3D7; conditions: cited from earlier work
Plasmodium yoelii = conditions: murine model of Plasmodium yoelii; ref unpublished observations; cited from earlier work
HepG2 cells [5] = conditions: HepG2 vs P. falciparum; cited from earlier work

In the case of `O=C(NCCCNCCCCCNCCCNC(=O)NCCC(c1ccccc1)c1ccccc1)NCCC(c1ccccc1)c1ccccc1` [Compound 16, 1,13-Bis-{3-[1-(3′,3′-diphenylpropyl)urea]}-4,10-diazatridecane dihydrochloride], the IC50 (β-hematin formation; read-out: β-hematin formation inhibition IC50, NP-40 mediated, n = 3) is reported as over 400 µM and the “Time to complete cessation of parasite proliferation” value [1] is reported as at most 24 h.

For `O=C(NCCCNCCCCCNCCCNC(=O)NCC(c1ccccc1)c1ccccc1)NCC(c1ccccc1)c1ccccc1` [Compound 15, 1,13-Bis-{3-[1-(2′,2′-diphenylethyl)urea]}-4,10-diazat-ridecane dihydrochloride], the “Time to complete cessation of parasite proliferation” value [1] was at most 24 h.

With `S=C(NCCCNCCCCCNCCCNC(=S)NCCC(c1ccccc1)c1ccccc1)NCCC(c1ccccc1)c1ccccc1` [Compound 11, 1,13-Bis-{3-[1-(3′,3′-diphenylpropyl)thiourea]}-4,10-diazatridecane dihydrochloride] the “Gametocytocidal activity, late-stage gametocytes” value [2] was “fully inhibitory”.

With `S=C(NCCCNCCCCCNCCCNC(=S)NCC(c1ccccc1)c1ccccc1)NCC(c1ccccc1)c1ccccc1` [Compound 10, 1,13-Bis-{3-[1-(2′,2′-diphenylethyl)thiourea]}-4,10-diazatridecane dihydrochloride] the “Selectivity index (SI)” value (HepG2 cells [3]) was over 1000.

In the case of `S=C(NCCCNCCCCCNCCCNC(=S)NC(c1ccccc1)c1ccccc1)NC(c1ccccc1)c1ccccc1` [Compound 9, 1,13-Bis-{3-[1-(1’,1’-diphenylmethyl)thiourea]}-4,10-diazatridecane dihydrochloride], the “Gametocytocidal activity, late-stage gametocytes” value [2] is reported as “fully inhibitory”.

For `CCCNC(=O)NCCCNCCCCCCNCCCNC(=O)NCCC` [Compound 53], the “P. falciparum IC50 (previously reported analogues)” value [4] is given as “inactive”.

For `O=C(NCCCNCCCCCNCCCNC(=O)NCc1ccccc1)NCc1ccccc1` [Compound 13, 1,13-Bis-{3-[1-(benzyl)urea]}-4,10-diazatridecane dihydrochloride], the “β-hematin formation inhibition, concentration without activity” value (β-hematin formation; no activity even at 1 mM) was over 1 mM.

For `C(CCCNCCCNCC1CCCCCC1)CCCNCCCNCC1CCCCCC1` [Compound 5], the “Reduction of parasitemia and extension of life span” value (Plasmodium yoelii) is given as “as effective as pyrimethamine at reducing parasitemia and extending life span”.

For `CCNC(=O)NCCCNCCCCCCNCCCNC(=O)NCC` [Compound 54], the “P. falciparum IC50 (previously reported analogues)” value [4] is listed as “inactive”.

In the case of `O=C(NCCCNCCCCCCCNCCCNC(=O)NC(c1ccccc1)c1ccccc1)NC(c1ccccc1)c1ccccc1` [Compound 29], the “Selectivity (SI) compared to HepG2 cells (previously reported analogues)” value (HepG2 cells [5]) is listed as over 1000.

In the case of `S=C(NCCCNCCCCCCNCCCNC(=S)NCc1ccccc1)NCc1ccccc1` [Compound 28], the “Selectivity (SI) compared to HepG2 cells (previously reported analogues)” value (HepG2 cells [5]) is given as over 1000.
